Only some compounds are listed: those with a hit (about 3.7% of all), similar ones and a draw of the others.
eIF4E-4G inh: eIF4E/eIF4G interaction inhibition in translation initiation | P63073+Q04637 | TR-FRET eIF4E-eIF4GI(517-606) binding, 2 h | inhibition, % at 21.7 µM | actives 0.37% (n = 220,000) | AID 782;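 also: 0% = full FRET control wells and 100% = background wells lacking eIF4GI fragment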
EBV gp42 inh: inhibitors of Epstein-Barr virus glycoprotein 42 | Fluorescence polarization binding assay, mP read-out | inhibition, % (tested at 21.74 µM) | actives 0.42% (n = 220,000); in the data active = inhibition above about 50%
WT yeast gro inh: growth inhibition of WT yeast, mitochondrial fusion screen. mitochondrial fusion phenotypic screen, WT strain. inhibition, % at 10 µM. actives 2.1% (n = 190,000). AID 1362; in the data active = inhibition above about 58%; tested in S. cerevisiae
NCF1 inh: blocks human p47phox regulatory protein of NADPH oxidases; P14598; p47phox/p22phox peptide binding, fluorescence polarization, 2 h; inhibition, % at 24.7 µM; actives 0.53% (n = 220,000); AID 1274;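 also: 0% = p47phox with labelled peptide and 100% = labelled peptide alone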
Target sequence (P14598 whole entry, looked up): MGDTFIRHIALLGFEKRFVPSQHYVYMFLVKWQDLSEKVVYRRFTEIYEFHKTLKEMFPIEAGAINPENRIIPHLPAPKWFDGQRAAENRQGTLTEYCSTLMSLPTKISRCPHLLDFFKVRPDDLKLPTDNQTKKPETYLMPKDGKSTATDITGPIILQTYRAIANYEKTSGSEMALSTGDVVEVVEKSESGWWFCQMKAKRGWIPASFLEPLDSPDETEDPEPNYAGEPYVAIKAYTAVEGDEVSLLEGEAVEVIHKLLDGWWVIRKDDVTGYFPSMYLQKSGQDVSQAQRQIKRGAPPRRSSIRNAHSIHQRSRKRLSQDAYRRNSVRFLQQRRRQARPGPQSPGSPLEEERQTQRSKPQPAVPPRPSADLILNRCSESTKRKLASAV
RBBP9 inhibitor: human RBBP9 hydrolase inhibition; O75884; recombinant RBBP9, FP-Rh probe fluorescence polarization; inhibition, % at 7.94 µM; actives 0.2% (n = 220,000); AID 1515;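 active = inhibition above the campaign mean of all tested compounds plus 3 SD, cut at about 14% in these data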;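 also: plate controls were DMSO wells with RBBP9 for no effect and wells lacking RBBP9 protein for full effect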
Target sequence (O75884 whole entry, looked up): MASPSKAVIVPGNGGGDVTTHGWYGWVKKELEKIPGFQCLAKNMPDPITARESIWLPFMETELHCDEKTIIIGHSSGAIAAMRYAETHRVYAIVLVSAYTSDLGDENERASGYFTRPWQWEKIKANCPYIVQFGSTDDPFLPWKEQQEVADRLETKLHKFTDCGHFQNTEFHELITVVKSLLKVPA
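system = RBBP9 protein | input = RBBP9 at 2.5 µM in dispensed solution, before mixing | measured by = fluorescence polarization (mP), excitation 525 nm, emission 598 nm | incubation = enzyme-compound preincubation 30 min, then probe labeling 45 min, 25 °C | buffer or medium = Tris-NaCl-Pluronic buffer, pH 8.0 | compound = single dose 7.94 µM | also added = FP-Rh probe, 375 nM dispensing solution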
14-3-3 Bad PPI: disrupts binding of bovine 14-3-3 zeta to phospho-Bad peptide; actives 0.71% (n = 220,000); inhibition, % at 21.7 µM; P63103; TR-FRET 14-3-3zeta/Dy647-pBad peptide displacement, 1 h;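 active = inhibition above about 70%, limit read from the data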;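 also: 0% = full 14-3-3 plus peptide FRET controls and 100% = background without 14-3-3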
Active calls of the source: *; · = not tested or not shown; [ ] = dose if it differs, or a comment.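 The calls were made as follows, unless noted: active = inhibition above about 30% (limit read from the data); inactive = the rest.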

SMILES	eIF4E-4G inh	EBV gp42 inh	WT yeast gro inh	NCF1 inh	RBBP9 inhibitor	14-3-3 Bad PPI
COc1cc(NC(=O)c2cc(C)on2)cc(C(=O)Nc2cccc(C(F)(F)F)c2)c1	-6	-22	·	43*	·	-4
O=C1NC(=S)S/C1=C\c1ccc(SCc2ccccc2)o1	19	-74	83*	-54	0	-6
O=C(Nc1ccccc1)OC1CCC2CC1CCC2OC(=O)Nc1ccccc1 (configuration not stated)	-2	0	67*	5	-13	12
COc1ccc(Nc2nc(=O)c3cc([N+](=O)[O-])ccc3s2)cc1	11	61*	·	18	-2	82*
COc1ccc(-c2cc(=Nc3ccc(C)cc3)c3ccccc3o2)cc1	0	-4	4	-7	-6	0
CCCc1nc(SCC(=O)N2CCCc3ccccc32)c2c(=O)n(C)c(=O)n(C)c2n1	-2	3	73*	-4	1	0
S=c1[nH]nc(COc2cccc(Cl)c2)n1Cc1ccccc1	-2	8	73*	-9	-4	-4
O=C(c1cc(-c2ccc(Cl)cc2)n(-c2ccc(Cl)c(Cl)c2)n1)N1CCOCC1	2	-5	66*	-13	-9	4
Cc1ccc(-n2cccc2/C=C2\C(=N)N3N=C(C(C)C)SC3=NC2=O)cc1	0	-6	81*	-39	-16	-6
CC1CN(c2ncnc3c2c(-c2ccccc2)cn3-c2ccc(F)cc2)CC(C)O1 (configuration not stated)	-1	10	75*	1	-5	-21
c1ccc(-c2n[nH]c3c2CCC3)cc1	2	6	7	-14	-5	-2
C/C(CCC(C)C)=N\NC(=S)NCc1ccccc1	-3	6	60*	-13	-8	-9
O=C(CNCC1CCCO1)N1CCN(S(=O)(=O)c2ccc3ccccc3c2)CC1 (configuration not stated)	6	-1	-9	-7	-3	73*
CCCCCC(=O)Nc1ccc(N2CCN(C(=O)c3ccccc3)CC2)cc1	4	-13	-1	-7	0	82*
Fc1cccc(CCN2C(=S)NC[C@@H]2Cc2ccccc2)c1	-5	-6	66*	-1	-4	0
CN(C)c1ccc(/C=C/C(=O)c2cccc(Br)c2)cc1	2	144*	-18	-63	-15	-16
CN1C(=S)SC(C)(C)C1(C)NO (configuration not stated)	4	-6	65*	-2	1	-3
FC(F)c1nc2ccccc2[nH]1	-3	-7	-12	-1	-5	-12
C[C@H](N)c1nnc(SCC(N)=O)o1	-3	-17	·	6	-4	1
O=C(Nc1ccc2nc(-c3ccco3)c(-c3ccco3)nc2c1)NC1CC1	41*[fluorescence artefact?]	40	-11	-52	-2	45
Cc1cc(C)n(-c2ccc(C(=O)Nc3cccnc3)cc2)n1	1	-13	·	-7	-3	3
COc1ccc(O)c(C(=O)c2cc(SCC(=O)O)c3nc4sc5c(c4c(=O)n3c2)CCCC5)c1	39*	24	·	-32	-24	46
CC(C)n1cnc2cc(NCc3ccccn3)ccc21	-8	-15	14	-4	-1	-1
CCN(CC)C(=O)c1sc2nc(-c3cccs3)cc(-c3cccs3)c2c1N	-3	47	·	-28	-12	11
C#Cc1ccc([C@@H]2C=C(C(=O)NC3CC3)O[C@H](OCCCCO)C2)cc1	97*	4	·	-14	·	-4
SMILES	eIF4E-4G inh	EBV gp42 inh	WT yeast gro inh	NCF1 inh	RBBP9 inhibitor	14-3-3 Bad PPI
O=[N+]([O-])c1ccc(-c2csc3[n+]2CCS3)cc1	3	-2	72*	-2	-6	-4
Cc1ccc(Cn2c(S(=O)(=O)O)nc3ccccc32)cc1	-4	-20	2	-8	-4	81*
COc1cccc(F)c1C(C[N+](=O)[O-])c1c(N)n(C)c(=O)n(C)c1=O (configuration not stated)	2	-15	·	-10	-5	3
C=CCc1ccccc1OCC(O)CNC (configuration not stated)	-3	4	14	-2	-4	1
CCN1CCN(c2ccc(N=Cc3ccccc3O)cc2)CC1	4	-5	-4	0	-5	-6
N/C(=N\OC(=O)c1cccc(Cn2cc(C(F)(F)F)ccc2=O)c1)c1ccc(Cl)cc1	-3	-3	·	-7	-5	-8
Oc1cccc(/C=N/NC(=S)Nc2cccnc2)c1O	5	-1	7	-8	-4	-7
O=C(CSc1nc2ccccc2c(=O)n1-c1ccccc1)NCc1ccc2c(c1)OCO2	·	-29	-9	53*	-5	·
Cc1ccc(NC(=O)c2ccc(OCc3c(C)noc3C)cc2)cc1	-7	2	·	-14	3	2
c1sc2[n+](c1C13CC4CC(CC(C4)C1)C3)CCS2	0	-22	-6	0	0	-1
Cc1ccc(-c2cc3c(nn2)-c2ccccc2C3=O)cc1	-1	-13	52	-4	1	-1
Cc1cc(/C=C2\SC(=S)NC2=O)c(C)n1-c1ccccc1	-1	41	·	-81	2	-1
CCCCC(=O)Nc1ccccc1C(C)C	0	-16	-16	-1	-8	-4
Nc1cc(N)nc(SCC(=O)N2CCN(S(=O)(=O)c3ccccc3)CC2)n1	-12	-3	·	-8	-5	-3
Cc1cccc(OCC(=O)Nc2ccc3nc(C)sc3c2)c1	1	-8	59*	4	2	2
CCOC(=O)c1c(Nc2ccccc2N)cc(C)nc1C	-1	81*	2	-4	-3	17
CN1C(=O)N(C)C2(c3ccccc3)NC(=O)NC12c1ccccc1 (configuration not stated)	3	-10	-7	-8	-3	-6
COc1ccccc1N1CCN(CC(=O)Nc2ccc(Cl)c(C(F)(F)F)c2)CC1	-2	-12	58*	-18	4	-6
CCC(C)N1C(=O)/C(=C/c2c(NCCCOC(C)C)nc3c(C)cccn3c2=O)SC1=S (configuration not stated)	-1	130*	16	-14	-3	-3
